The text below walks through data of ChEMBL document CHEMBL1127039, “Nonpeptide angiotensin II antagonists derived from 4H-1,2,4-triazoles and 3H-imidazo[1,2-b][1,2,4]triazoles” (J Med Chem, 1993).

The source made the active and inactive calls. The rule behind the calls is not given here.

Test [1] deals with T1, Type-1 angiotensin II receptor (Oryctolagus cuniculus, UniProt P34976).
T1 sequence (P34976 whole entry): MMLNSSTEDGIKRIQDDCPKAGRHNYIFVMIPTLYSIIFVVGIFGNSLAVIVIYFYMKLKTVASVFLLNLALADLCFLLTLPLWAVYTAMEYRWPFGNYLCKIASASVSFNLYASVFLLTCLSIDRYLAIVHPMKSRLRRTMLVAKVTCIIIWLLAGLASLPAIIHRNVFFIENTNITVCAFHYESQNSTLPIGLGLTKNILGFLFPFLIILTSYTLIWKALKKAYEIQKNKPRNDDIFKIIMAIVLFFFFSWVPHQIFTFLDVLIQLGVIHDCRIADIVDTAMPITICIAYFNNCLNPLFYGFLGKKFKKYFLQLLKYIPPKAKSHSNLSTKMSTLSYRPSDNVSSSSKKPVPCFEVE
Nature of the test: Displacement of [125I]-Sar1-Ile8-A II at the rabbit aorta angiotensin II receptor, type 1. In kind it is tissue-based. The gist of the method:
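Rabbit aorta membranes in 50 mM Tris-HCl pH 7.4, 5 mM MgCl2, 0.2 mg/mL bacitracin; 0.2% BSA only in original version. Nonspecific binding with 1 μM unlabeled Sar1Ile8-AII. Filtration, gamma counting. Duplicate tubes, five concentrations; IC50 from nonlinear regression of displacement curves, sometimes averaged over separate assays.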
In general terms: In a radioligand displacement assay an active substance lowers the binding of a labelled ligand.

In test [2] the test system is Rattus norvegicus. Briefly: Peak inhibition of A II pressor response in conscious normotensive rats after peroral administration of 30 mg/kg of drug. In kind it is functional. Conditions: route oral. The gist of the method: (§1)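 Male Sprague-Dawley rats (300–400 g) catheterized under methohexital, recovered overnight, conscious. Compound given iv (saline or NaHCO3/saline/water vehicle) or po, with food withheld for oral dosing. AII 0.1 μg/kg iv bolus given at -45, -30 and -15 min, then at 5–60 min and every 30 min afterwards. Peak percent inhibition of the AII ΔMAP response, averaged over at least two rats.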

Test [3] deals with Rattus norvegicus. Nature of the test: Time from onset of action until significant (i.e., >= 30%) inhibition of pressor response no longer observed (30 mg/kg peroral route). In kind it is functional. The gist of the method:
(§2)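 Same conscious-rat AII challenge protocol: AII 0.1 μg/kg iv boluses repeated after iv or po dosing, ΔMAP recorded. Duration is the time from onset until inhibition falls below 30% and stays below 30% for two further AII challenges. Averaged over at least two rats.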

Test [4] concerns Rattus norvegicus. Briefly: Time from onset of action until significant (i.e., >= 30%) inhibition of pressor response no longer observed (10 mg/kg intravenous route). In kind it is functional. The gist of the method: as §2
In test [5] the test system is Rattus norvegicus. Nature of the test: Peak inhibition of A II pressor response in conscious normotensive rats after intravenous administration of 10 mg/kg of drug (3 animals treated). Format: functional. The gist of the method: as §1
In test [6] the test system is Rattus norvegicus. Nature of the test: Time from onset of action until significant (i.e., >= 30%) inhibition of pressor response no longer observed (1 mg/kg intravenous route). In kind it is functional. A digest of the protocol:
as §2

Test [7] relates to Rattus norvegicus. Briefly: Peak inhibition of A II pressor response in conscious normotensive rats after intravenous administration of 1 mg/kg of drug (2 animals treated). Format: functional. The gist of the method:
as §1

Test [8] relates to Rattus norvegicus. Nature of the test: Peak inhibition of A II pressor response in conscious normotensive rats after intravenous administration of 3 mg/kg of drug (4 animals treated). Format: functional. The gist of the method:
as §1

For test [9], the system named is Rattus norvegicus. Nature of the test: Time from onset of action until significant (i.e., >= 30%) inhibition of pressor response no longer observed (3 mg/kg intravenous route). In kind it is functional. The gist of the method:
as §2

Test [10] concerns Rattus norvegicus. Nature of the test: Peak inhibition of A II pressor response in conscious normotensive rats after intravenous administration of 3 mg/kg of drug (2 animals treated). Format: functional. A digest of the protocol:
as §1

In test [11] the test system is Rattus norvegicus. Briefly: Peak inhibition of A II pressor response in conscious normotensive rats after peroral administration of 0.3 mg/kg of drug (2 animals treated); Not active. In kind it is functional, organism-based. Also noted: dose 0.3 mg/kg. The gist of the method: as §1
Test [12] has as its system Rattus norvegicus. Nature of the test: Time from onset of action until significant (i.e., >= 30%) inhibition of pressor response no longer observed (0.3 mg/kg intravenous route). Format: functional. The gist of the method: as §2
Test [13] concerns Rattus norvegicus. Nature of the test: Time from onset of action until significant (i.e., >= 30%) inhibition of pressor response no longer observed (0.3 mg/kg peroral route)); Not active. Format: functional, organism-based. A digest of the protocol:
as §2

For test [14], the system named is Rattus norvegicus. Briefly: Time from onset of action until significant (i.e., >= 30%) inhibition of pressor response no longer observed (1 mg/kg intravenous route). In kind it is functional. A digest of the protocol: as §2
The subject of test [15] is Rattus norvegicus. Briefly: Peak inhibition of A II pressor response in conscious normotensive rats after intravenous administration of 0.3 mg/kg of drug (4 animals treated). In kind it is functional. The gist of the method: as §1
The test system of test [16] is Rattus norvegicus. Briefly: Peak inhibition of A II pressor response in conscious normotensive rats after peroral administration of 3 mg/kg of drug (3 animals treated). In kind it is functional. The conditions noted are these: route oral. The gist of the method: as §1
The test system of test [17] is Rattus norvegicus. Nature of the test: Time from onset of action until significant (i.e., >= 30%) inhibition of pressor response no longer observed (3 mg/kg intravenous route). Format: functional. A digest of the protocol: as §2
The test system of test [18] is Rattus norvegicus. Briefly: Time from onset of action until significant (i.e., >= 30%) inhibition of pressor response no longer observed (3 mg/kg peroral route). In kind it is functional. A digest of the protocol: as §2
Test [19] is filed under the species Rattus norvegicus. Nature of the test: In vitro antagonistic activity by displacement of [125I]-Sar1-Ile8-A II at the rat adrenal cortical […] AT1 receptor. Format: functional.
For test [20], the system named is Rattus norvegicus. Briefly: Peak inhibition of A II pressor response in conscious normotensive rats after peroral administration of 0.3 mg/kg of drug (2 animals treated). In kind it is functional. Conditions: route oral. A digest of the protocol:
as §1

In test [21] the test system is Rattus norvegicus. Briefly: Peak inhibition of A II pressor response in conscious normotensive rats after peroral administration of 3 mg/kg of drug (4 animals treated). Format: functional. The conditions noted are these: route oral. The gist of the method:
as §1

Test [22] has as its system Rattus norvegicus. Nature of the test: Time from onset of action until significant (i.e., >= 30%) inhibition of pressor response no longer observed (0.3 mg/kg peroral route). In kind it is functional. A digest of the protocol: as §2
Test [23] has as its system Rattus norvegicus. Briefly: Peak inhibition of A II pressor response in conscious normotensive rats after peroral administration of 1 mg/kg of drug (2 animals treated). Format: functional. The conditions noted are these: route oral. The gist of the method: as §1
Test [24] relates to Rattus norvegicus. Briefly: Time from onset of action until significant (i.e., >= 30%) inhibition of pressor response no longer observed (1 mg/kg peroral route). Format: functional. The gist of the method:
as §2

For test [25], the system named is Rattus norvegicus. Briefly: Peak inhibition of A II pressor response in conscious normotensive rats after intravenous administration of 0.3 mg/kg of drug (2 animals treated). In kind it is functional. The gist of the method:
as §1

Test [26] concerns Rattus norvegicus. Nature of the test: Peak inhibition of A II pressor response in conscious normotensive rats after intravenous administration of 1 mg/Kg of drug (2 animals treated). Format: functional. The gist of the method: as §1
Test [27] relates to Rattus norvegicus. Nature of the test: Time from onset of action until significant (i.e., >= 30%) inhibition of pressor response no longer observed (1 mg/Kg intravenous route). In kind it is functional. A digest of the protocol: as §2
For test [28], the system named is Rattus norvegicus. Briefly: Peak inhibition of A II pressor response in conscious normotensive rats after peroral administration of 3 mg/kg of drug (results shown for 3 out of 4 animals). Format: functional. Conditions: route oral. The gist of the method:
as §1

In test [29] the test system is Rattus norvegicus. Nature of the test: Time from onset of action until significant (i.e., >= 30%) inhibition of pressor response no longer observed (0.3 mg/kg peroral route); Not active. Format: functional, organism-based. A digest of the protocol:
as §2

As for `CCCCc1nnc(SCc2ccccc2)n1Cc1ccc(NC(=O)c2ccccc2C(=O)O)cc1`, the IC50 (in general, the point on the concentration scale where inhibition reaches its midpoint) in [1] stood at 15 nM. Further, the inhibition in vivo – broadly, the change of the read-out against control, counted positive when it falls – at 30 mg/kg in test [2] came out at 33%. For the same molecule, the Duration in test [3] turned out to be 0.4 h.
Consider `CCCCc1nnc(SCC(=O)OC)n1Cc1ccc(-c2ccccc2C(=O)O)cc1`, for which the IC50 in [1] turned out to be 540 nM. The Duration in test [4] was found to be 0.9 h. 10 mg/kg produced 93% inhibition in vivo in test [5].
In [1], `CCCCc1nnc(SCc2ccc(OC)cc2)n1Cc1ccc(NC(=O)c2ccccc2-c2nn[nH]n2)cc1` returned an IC50 of 4.1 nM. This molecule also returned a Duration in test [6] of 0.2 h. In addition, at 1 mg/kg the inhibition in vivo in [7] was 70%.
For the molecule `CCCCc1nnc(SCc2ccc([N+](=O)[O-])cc2)n1Cc1ccc(-c2ccccc2-c2nn[nH]n2)cc1`, the IC50 in [1] is 6.6 nM. Also, testing at 3 mg/kg in [8] gave an inhibition in vivo of 65%. The Duration in test [9] amounted to 1.4 h.
The molecule `CCCCc1nnc(SCc2ccccc2C)n1Cc1ccc(NC(=O)c2ccccc2C(=O)O)cc1` registered an IC50 in [1] of 14 nM. The molecule further showed an inhibition in vivo at 3 mg/kg in test [10] of 56%. The Duration in test [9] came to 0.5 h.
`CCCCc1nnc(SCc2ccccc2C(=O)O)n1Cc1ccc(NC(=O)c2ccccc2C(=O)O)cc1`: the IC50 in [1] is 3.3 nM. In test [11], the inhibition result is “inactive”. In addition, the Duration stood at 0.9 h in test [12] and 1.4 h in [14]. In [13], the Duration entry is “inactive”. In test [15], at 0.3 mg/kg the inhibition in vivo was 74%. The inhibition in vivo at 1 mg/kg in test [7] is 100%.
`CCCCc1nnc(SCc2ccccc2-c2nn[nH]n2)n1Cc1ccc(-c2ccccc2-c2nn[nH]n2)cc1` had an IC50 in test [1] of 1.4 nM. In addition, the Duration in [6] worked out at 0.6 h. This molecule yielded an inhibition in vivo at 1 mg/kg in test [7] of 62%.
As for `CCCCc1nnc(SCc2ccc(Cl)cc2)n1Cc1ccc(-c2ccccc2-c2nn[nH]n2)cc1`, the results for the inhibition in vivo at 3 mg/kg in test [10] and in test [16] were 62% and 50%, respectively. Besides, the results for the Duration in test [17] and in [18] were 1 h and 1.5 h, respectively.
For `CCCCc1nnc(SCc2ccc(C)cc2)n1Cc1ccc(NC(=O)c2ccccc2C(=O)O)cc1`, the IC50 in test [1] was determined as 7.6 nM. In [10], this molecule had an inhibition in vivo at 3 mg/kg of 50%. In test [9], the Duration came out at 0.1 h.
`CCCCc1nc(Cl)c(CO)n1Cc1ccc(-c2ccccc2-c2nnn[nH]2)cc1` [LOSARTAN] had an IC50 in test [19] of 19 nM. The inhibition in vivo at 0.3 mg/kg in test [20] is 36%; in test [15] it was 52%. For the same molecule, the inhibition in vivo at 3 mg/kg in test [21] turned out to be 94%. For the same molecule, the Duration in test [12] is 5.5 h; in [22] it was more than 3.5 h; in [18], more than 4.5 h.
With `CCCCc1nc(Cl)c(C(=O)O)n1Cc1ccc(-c2ccccc2-c2nn[nH]n2)cc1` [CARBOXYLIC ACID METABOLITE], the inhibition in vivo at 0.3 mg/kg worked out at 63% in [20] and 100% in [25]. In [23], this molecule showed an inhibition in vivo at 1 mg/kg of 72%. The Duration is more than 29 h in test [12], 2.8 h in test [22] and more than 7 h in [24].
On to `CCCCc1nnc([S+]([O-])Cc2ccc(Cl)cc2)n1Cc1ccc(-c2ccccc2-c2nn[nH]n2)cc1` (stereo not given), for which, in test [1], the IC50 is 11 nM. In [26], the Inhibition (commonly the percentage by which the read-out fell short of the control) is 42%. For the same molecule, in [27], the Duration worked out at 0.1 h.
`CCCCc1nnc(SCc2ccccc2C(=O)O)n1Cc1ccc(-c2ccccc2-c2nn[nH]n2)cc1` yielded an IC50 in test [1] of 1.5 nM. Besides, the inhibition in vivo at 0.3 mg/kg is 0% in test [20] and 100% in [25]. In addition, in test [28], the inhibition in vivo at 3 mg/kg is 54%. Besides, the Duration is 5.5 h in test [12] and more than 6 h in test [18]. Also, the Duration result in test [29] is “inactive”.
